Calls of active or inactive are those of the source. The calls are words filed in the database; no cut-off is given here.
Tests used:
Salmonella enterica = test: Antibacterial activity against Salmonella enterica ATCC 13076 after 16 to 20 hrs by broth microdilution method; type: functional
Procedure, shortened: (§1)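 Broth microdilution per CLSI. Bacteria grown 4-6 h (about 10⁸ CFU/mL), then diluted to about 10⁶ CFU/mL. Medium: Mueller-Hinton broth, except Luria-Bertani broth for E. coli. Compounds in sterile water, twofold series 256-0.5 µg/mL, mixed 1:1 with inoculum, 37 °C for 16-20 h. MIC is the lowest concentration without visible growth. Duplicate wells; experiment repeated at least twice.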

Staphylococcus aureus [1] = test: Antibacterial activity against Staphylococcus aureus ATCC 29213 after 16 to 20 hrs by broth microdilution method; type: functional; procedure, shortened: as §1
Escherichia coli [2] = test: Antibacterial activity against Escherichia coli ATCC 25922 after 16 to 20 hrs by broth microdilution method; type: functional; procedure, shortened: as §1
Enterococcus faecalis = test: Antibacterial activity against Enterococcus faecalis ATCC 29212 after 16 to 20 hrs by broth microdilution method; type: functional; procedure, shortened: as §1
[3] = Hemolytic activity in sheep RBC after 1 hr; type: ADME, cell-based, Ovis aries, Erythrocyte; conditions: sheep red blood cells (erythrocytes)
Procedure, shortened: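 Sheep red blood cells (150 µL suspension) mixed with 50 µL of compound dilutions (5120-10 µg/mL), 1 h at 37 °C, then centrifuged. Supernatant read at 540 nm. Percent hemolysis calculated relative to RBC-only control (0%) and 0.1% Triton X-100 (100%).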

Staphylococcus aureus [4] = test: Induction of inner membrane permeabilization in Staphylococcus aureus ATCC 29213 at 10 to 20 ug/ml measured every 2 mins for 12 mins by propidium iodide staining-based fluorescence assay; type: functional, organism-based
Procedure, shortened: (§2)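 Mid-log cells (~10⁸ CFU/mL) were suspended in PBS (S. aureus) or HEPES/glucose/KCl (E. coli). They were preincubated with propidium iodide for 30 min (S. aureus) or 40 min (E. coli), and baseline fluorescence was read for 8 min. Compound was added to 20 µg/mL final, and fluorescence (ex 535/em 617 nm) was read every 2 min for 12 min.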

Staphylococcus aureus [5] = test: Induction of cytoplasmic membrane depolarization in Staphylococcus aureus ATCC 29213 at 10 to 20 ug/ml measured every 2 mins for 12 mins by DiSC35 dye-based fluorescence assay; type: functional, organism-based
Procedure, shortened: (§3)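 Mid-log cells (~10⁸ CFU/mL) were suspended in PBS (S. aureus) or HEPES/glucose/KCl with EDTA (E. coli). They were preloaded with DiSC3(5) for 30 min (S. aureus) or 40 min (E. coli), and baseline fluorescence was read for 8 min. Compound was added to 20 µg/mL final, and fluorescence (ex 622/em 670 nm) was read every 2 min for 12 min. Water served as control.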

Escherichia coli [6] = test: Induction of inner membrane permeabilization in Escherichia coli ATCC 25922 at 10 to 20 ug/ml measured every 2 mins for 12 mins by propidium iodide staining-based fluorescence assay; type: functional, organism-based; procedure, shortened: as §2
Escherichia coli [7] = test: Induction of cytoplasmic membrane depolarization in Escherichia coli ATCC 25922 at 10 to 20 ug/ml measured every 2 mins for 12 mins by DiSC35 dye-based fluorescence assay; type: functional, organism-based; procedure, shortened: as §3

SMILES	MIC (Salmonella enterica) [µg/mL]	MIC (Staphylococcus aureus [1]) [µg/mL]	MIC (Escherichia coli [2]) [µg/mL]	MIC (Enterococcus faecalis) [µg/mL]	HC50 at 1 h [3] [µg/mL]	Activity (Staphylococcus aureus [4])	Activity (Staphylococcus aureus [5])	Activity (Escherichia coli [6])	Activity (Escherichia coli [7])
CCCCCCCC[N+](C)(C)CC(=O)Nc1ccc(C(=O)/C=C/c2cc([N+](=O)[O-])ccc2OCC)cc1.[Cl-]	> 128	8	> 128	2	102	–	–	–	–
CCCC[N+](C)(C)CC(=O)Nc1ccc(C(=O)/C=C/c2cccs2)cc1.[Cl-]	128	32	64	32	360	–	–	–	–
CCCCCCCC[N+](C)(C)CC(=O)Nc1cccc(C(=O)/C=C/c2cccs2)c1.[Cl-]	16	2	16	4	249	–	–	–	–
CCCC[N+](C)(C)CC(=O)Nc1ccc(C(=O)/C=C/c2ccncc2)cc1.[Cl-]	> 128	128	> 128	128	> 500	–	–	–	–
CCCCCCCC[N+](C)(C)CC(=O)Nc1ccc(C(=O)/C=C/c2ncccc2F)cc1.[Cl-]	16	2	8	8	83	–	–	–	–
CCCCCCCCCCCCCC[N+](C)(C)CC(=O)Nc1ccc(C(=O)/C=C/c2ccccc2F)cc1.[Cl-]	> 128	8	> 128	> 128	192	–	–	–	–
C[C@@H](O)[C@H]1C(=O)N2C(C(=O)O)=C(S[C@@H]3CN[C@H](C(=O)N(C)C)C3)[C@H](C)[C@H]12 [MEROPENEM]	–	–	< 0.125	–	–	–	–	–	–
CCCCCCCC[N+](C)(C)CC(=O)Nc1ccc(C(=O)/C=C/c2ccncc2)cc1.[Cl-]	32	4	16	8	200	–	–	–	–
CCCC[N+](C)(C)CC(=O)Nc1ccc(C(=O)/C=C/c2ccccc2F)cc1.[Cl-]	128	16	64	16	262	–	–	–	–
CCCCCCCC[N+](C)(C)CC(=O)Nc1ccc(C(=O)/C=C/c2cccc(Br)n2)cc1.[Cl-]	32	4	16	8	363	–	–	–	–
CCCCCCCC[N+](C)(C)CC(=O)Nc1ccc(C(=O)/C=C/c2c(F)cccc2F)cc1.[Cl-]	128	32	128	32	50	–	–	–	–
CCCCCCCCCCCCCCCCCC[N+](C)(C)CC(=O)Nc1ccc(C(=O)/C=C/c2ccccc2F)cc1.[Cl-]	> 128	> 128	> 128	> 128	444	–	–	–	–
CCCCCCCC[N+](C)(C)CC(=O)Nc1ccc(C(=O)/C=C/c2cccnc2)cc1.[Cl-]	32	4	16	8	127	–	–	–	–
CCCCCCCC[N+](C)(C)CC(=O)Nc1ccc(C(=O)/C=C/c2ccccn2)cc1.[Cl-]	32	4	16	8	187	–	–	–	–
CCCCCCCCCCCC[N+](C)(C)CC(=O)Nc1ccc(C(=O)/C=C/c2ccccc2F)cc1.[Cl-]	32	4	16	8	293	–	–	–	–
CCCCCCCC[N+](C)(C)CC(=O)Nc1ccc(C(=O)/C=C/c2cccc(F)c2F)cc1.[Cl-]	8	0.5	2	2	56	Active	Active	Active	Active
CCCCCCCC[N+](C)(C)CC(=O)Nc1ccc(C(=O)/C=C/c2ccc(C(C)(C)C)cc2)cc1.[Cl-]	16	2	16	4	284	–	–	–	–
CCCCCCCC[N+](C)(C)CC(=O)Nc1ccc(C(=O)/C=C/c2cccc(F)c2)cc1.[Cl-]	> 128	32	> 128	64	68	–	–	–	–

Source: ChEMBL document CHEMBL4138242, “Synthesis and antibacterial evaluation of novel cationic chalcone derivatives possessing broad spectrum antibacterial activity” (Eur J Med Chem, 2018)
